We go through 1 compound from ChEMBL document CHEMBL3259588, “Anti-inflammatory drimane sesquiterpene lactones from an Aspergillus species” (Bioorg Med Chem, 2014).

Active and inactive are the calls of the source. The calls are words filed in the database; no cut-off is given here.

Holding throughout (assay type): cell-based
Data set [1] in a line: (§1) Inhibition of TNF-alpha/IFN-gamma/IL-1beta-induced human CXCL10 (972 bp) promoter activity expressed in human DLD1 cells after 24 hrs by luciferase reporter assay. The following applies: DLD-1, 24 h. In a few lines: (§2)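 DLD-1 in 24-well plates, switched to 0.5% FCS without antibiotics a day before lipofection (Lipofectamine 2000, 0.8 µg plasmid) with 972 bp CXCL10 promoter, NF-κB, GAS/Stat1 or ISRE luciferase reporters plus pRL-CMV. Stimulated 24 h with 10 ng/mL TNF-α, 10 ng/mL IFN-γ, 5 ng/mL IL-1β ± compound; Dual-Glo firefly/Renilla read. Stimulation-only = 100%; mean ± SEM, ≥3 experiments.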
Background: A reporter such as luciferase makes a cellular process visible.

Data set [2] deals with DLD-1. The description is as §1. The essentials:
as §2

Data set [3] can be described thus: Inhibition of TNF-alpha/IFN-gamma/IL-1beta-induced human CXCL10 (972 bp) promoter activity expressed in human DLD1 cells after 24 hrs by […]-driven luciferase reporter assay. The following applies: DLD-1, 24 h. In a few lines: as §2
Data set [4] addresses T1, Signal transducer and activator of transcription 1-alpha/beta (Homo sapiens) (UniProt P42224).
T1 sequence (whole entry): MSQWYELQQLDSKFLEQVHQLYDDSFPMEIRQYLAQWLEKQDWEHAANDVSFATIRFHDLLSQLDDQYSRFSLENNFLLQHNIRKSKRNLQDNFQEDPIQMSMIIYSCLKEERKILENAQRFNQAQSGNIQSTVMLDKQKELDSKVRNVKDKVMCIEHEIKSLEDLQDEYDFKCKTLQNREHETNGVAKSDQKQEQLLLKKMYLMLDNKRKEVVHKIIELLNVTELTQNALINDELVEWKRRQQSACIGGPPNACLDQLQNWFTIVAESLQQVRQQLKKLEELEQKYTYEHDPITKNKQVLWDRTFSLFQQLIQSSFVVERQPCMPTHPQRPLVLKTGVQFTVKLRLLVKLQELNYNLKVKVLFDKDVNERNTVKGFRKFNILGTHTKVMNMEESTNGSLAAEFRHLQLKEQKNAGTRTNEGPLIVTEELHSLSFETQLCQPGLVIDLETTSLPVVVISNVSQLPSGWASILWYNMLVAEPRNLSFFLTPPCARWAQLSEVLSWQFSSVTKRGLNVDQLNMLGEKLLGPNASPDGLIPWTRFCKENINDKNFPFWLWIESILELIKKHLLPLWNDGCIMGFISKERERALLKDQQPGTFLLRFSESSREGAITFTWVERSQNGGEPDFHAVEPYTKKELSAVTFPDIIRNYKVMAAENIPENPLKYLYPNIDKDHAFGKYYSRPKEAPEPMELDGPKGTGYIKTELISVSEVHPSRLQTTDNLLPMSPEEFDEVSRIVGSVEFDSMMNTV
The data set can be described thus: Inhibition of Stat1 (unknown origin)-induced human CXCL10 (972 bp) promoter activity expressed in TNF-alpha/IFN-gamma/IL-1beta-stimulated human DLD1 cells after 24 hrs by luciferase reporter assay. The note with it: DLD-1. The essentials: as §2

Data set [5] deals with DLD-1. The data set can be described thus: Inhibition of TNF-alpha/IFN-gamma/IL-1beta-induced human CXCL10 (972 bp) promoter activity expressed in human DLD1 cells assessed as CXCL10 gene expression at 131.5 uM after 5 hrs by RT-PCR method relative to untreated-control. In a few lines:
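Cells starved 16 h (0.5% FCS), compound pretreatment 1 h, then TNF-α 10 ng/mL/IFN-γ 10 ng/mL/IL-1β 5 ng/mL for 5 h. Total RNA analysed by two-step qRT-PCR for cxcl10, gapdh-corrected (Pfaffl); induced vs uninduced and treated-induced vs untreated-induced (100%).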

Data set [6] in a line: Cytotoxicity against human DLD1 cells up to 158 uM after 48 hrs by XTT assay. The following applies: dld-1, 48 h. In a few lines:
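DLD-1 cells (RPMI 1640, 25 mM HEPES, 10% FCS, 37 °C, 5% CO2) exposed to compound for 48 h; viability read as XTT reduction to coloured formazan.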

For data set [7], the system named is DLD-1. The data set can be described thus: Inhibition of TNF-alpha/IFN-gamma/IL-1beta-induced human CXCL10 (972 bp) promoter activity expressed in human DLD1 cells assessed as reduction in CXCL10 expression pretreated at 131.5 uM for 1 hr prior to 16 hrs cytokine challenge by proteome profiling method relative to untreated-control. In a few lines: (§3)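 DLD-1 starved 16 h in 0.5% FCS, seeded 5×10^6 cells/mL, pretreated 1 h with compound, then stimulated 16 h with 10 ng/mL TNF-α, 10 ng/mL IFN-γ, 5 ng/mL IL-1β. Supernatant cytokines/chemokines detected on Human Cytokine Array Panel A antibody array.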

The test system of data set [8] is DLD-1. Description: Inhibition of TNF-alpha/IFN-gamma/IL-1beta-induced human CXCL10 (972 bp) promoter activity expressed in human DLD1 cells assessed as reduction in MIF expression pretreated at 131.5 uM for 1 hr prior to 16 hrs cytokine challenge by proteome profiling method relative to untreated-control. The essentials: as §3
Data set [9] relates to DLD-1. The data set can be described thus: Inhibition of TNF-alpha/IFN-gamma/IL-1beta-induced human CXCL10 (972 bp) promoter activity expressed in human DLD1 cells assessed as reduction in IL8 expression pretreated at 131.5 uM for 1 hr prior to 16 hrs cytokine challenge by proteome profiling method relative to untreated-control. In a few lines:
as §3

Data set [10] has as its system DLD-1. Description: Inhibition of TNF-alpha/IFN-gamma/IL-1beta-induced human CXCL10 (972 bp) promoter activity expressed in human DLD1 cells assessed as reduction in CXCL1 expression pretreated at 131.5 uM for 1 hr prior to 16 hrs cytokine challenge by proteome profiling method relative to untreated-control. The essentials:
as §3

The subject of data set [11] is DLD-1. The data set can be described thus: Inhibition of TNF-alpha/IFN-gamma/IL-1beta-induced human CXCL10 (972 bp) promoter activity expressed in human DLD1 cells assessed as reduction in IL1-beta expression pretreated at 131.5 uM for 1 hr prior to 16 hrs cytokine challenge by proteome profiling method relative to untreated-control. The essentials:
as §3

Data set [12] concerns DLD-1. Description: Inhibition of TNF-alpha/IFN-gamma/IL-1beta-induced human CXCL10 (972 bp) promoter activity expressed in human DLD1 cells assessed as reduction in IL-27 expression pretreated at 131.5 uM for 1 hr prior to 16 hrs cytokine challenge by proteome profiling method relative to untreated-control. In a few lines:
as §3

The test system of data set [13] is DLD-1. Description: Inhibition of TNF-alpha/IFN-gamma/IL-1beta-induced human CXCL10 (972 bp) promoter activity expressed in human DLD1 cells assessed as reduction in TNF-alpha expression pretreated at 131.5 uM for 1 hr prior to 16 hrs cytokine challenge by proteome profiling method relative to untreated-control. The essentials:
as §3

In data set [14] the target is T2, Nuclear factor NF-kappa-B complex (Homo sapiens) (UniProt Q00653+P19838+Q04206). Description: Inhibition of NF-kappaB (unknown origin) expressed human DLD1 cells assessed as reduction in IL1-beta gene expression pretreated at 67.75 uM for 1 hr by RT-PCR method relative to untreated-control. The note with it: DLD-1. In a few lines:
(§4)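 DLD-1 seeded 5×10^5 cells/mL, grown 24 h, starved 16 h in 0.5% FCS, pretreated with compound 1 h, then stimulated with 10 ng/mL TNF-α, 10 ng/mL IFN-γ, 5 ng/mL IL-1β for 5 h. tnf-α, il-1β, inos mRNA by two-step qRT-PCR, Pfaffl relative quantification, normalised to gapdh; stimulated-untreated control = 100%. Mean ± SEM, three independent experiments.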

Data set [15] concerns the target T2, Nuclear factor NF-kappa-B complex (Homo sapiens). The data set can be described thus: Inhibition of NF-kappaB (unknown origin) expressed human DLD1 cells assessed as reduction in TNF-alpha gene expression pretreated at 67.75 uM for 1 hr by RT-PCR method relative to untreated-control. The note with it: DLD-1. The essentials:
as §4

Data set [16] has the same target. The data set can be described thus: Inhibition of NF-kappaB (unknown origin) expressed human DLD1 cells assessed as reduction in iNOS gene expression pretreated at 67.75 uM for 1 hr by RT-PCR method relative to untreated-control. The note with it: DLD-1. The essentials: as §4
For data set [17], the target named is T1, Signal transducer and activator of transcription 1-alpha/beta (Homo sapiens). Description: Inhibition of Stat1 (unknown origin) expressed human DLD1 cells assessed as reduction in IL1-beta gene expression pretreated at 67.75 uM for 1 hr by RT-PCR method relative to untreated-control. The note with it: DLD-1. The essentials: as §4
The target is the same in data set [18]. Description: Inhibition of Stat1 (unknown origin) expressed human DLD1 cells assessed as reduction in TNF-alpha gene expression pretreated at 67.75 uM for 1 hr by RT-PCR method relative to untreated-control. The note with it: DLD-1. In a few lines: as §4
Data set [19] has the same target. Description: Inhibition of Stat1 (unknown origin) expressed in human DLD1 cells assessed as reduction in iNOS gene expression pretreated at 67.75 uM for 1 hr by RT-PCR method relative to untreated-control. The note with it: DLD-1. In a few lines: as §4

T2 sequence (P19838 whole entry, looked up): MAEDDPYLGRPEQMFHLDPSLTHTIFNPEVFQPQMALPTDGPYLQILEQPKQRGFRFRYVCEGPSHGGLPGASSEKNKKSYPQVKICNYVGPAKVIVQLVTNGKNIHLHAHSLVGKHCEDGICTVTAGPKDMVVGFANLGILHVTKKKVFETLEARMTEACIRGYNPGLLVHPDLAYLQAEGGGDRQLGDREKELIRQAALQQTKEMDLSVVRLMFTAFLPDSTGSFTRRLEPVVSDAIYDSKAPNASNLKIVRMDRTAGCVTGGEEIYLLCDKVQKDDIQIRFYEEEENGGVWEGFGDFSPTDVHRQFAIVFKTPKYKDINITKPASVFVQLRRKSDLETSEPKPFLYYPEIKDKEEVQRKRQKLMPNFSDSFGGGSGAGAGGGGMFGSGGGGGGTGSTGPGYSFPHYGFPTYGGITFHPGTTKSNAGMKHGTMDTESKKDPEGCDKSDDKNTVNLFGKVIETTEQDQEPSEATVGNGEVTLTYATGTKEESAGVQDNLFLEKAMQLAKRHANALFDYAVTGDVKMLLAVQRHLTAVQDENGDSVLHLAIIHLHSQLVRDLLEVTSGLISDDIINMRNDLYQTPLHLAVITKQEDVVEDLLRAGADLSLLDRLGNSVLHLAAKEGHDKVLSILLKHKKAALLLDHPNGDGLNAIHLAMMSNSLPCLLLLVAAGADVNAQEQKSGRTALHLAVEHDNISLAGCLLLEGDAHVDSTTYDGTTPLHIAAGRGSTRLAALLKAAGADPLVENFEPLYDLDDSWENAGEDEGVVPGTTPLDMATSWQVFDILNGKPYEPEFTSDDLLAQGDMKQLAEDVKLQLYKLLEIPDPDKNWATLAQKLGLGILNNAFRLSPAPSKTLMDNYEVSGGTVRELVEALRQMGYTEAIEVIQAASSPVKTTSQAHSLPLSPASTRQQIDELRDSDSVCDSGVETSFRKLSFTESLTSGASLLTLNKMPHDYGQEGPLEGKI
T2 sequence (Q00653 whole entry, looked up): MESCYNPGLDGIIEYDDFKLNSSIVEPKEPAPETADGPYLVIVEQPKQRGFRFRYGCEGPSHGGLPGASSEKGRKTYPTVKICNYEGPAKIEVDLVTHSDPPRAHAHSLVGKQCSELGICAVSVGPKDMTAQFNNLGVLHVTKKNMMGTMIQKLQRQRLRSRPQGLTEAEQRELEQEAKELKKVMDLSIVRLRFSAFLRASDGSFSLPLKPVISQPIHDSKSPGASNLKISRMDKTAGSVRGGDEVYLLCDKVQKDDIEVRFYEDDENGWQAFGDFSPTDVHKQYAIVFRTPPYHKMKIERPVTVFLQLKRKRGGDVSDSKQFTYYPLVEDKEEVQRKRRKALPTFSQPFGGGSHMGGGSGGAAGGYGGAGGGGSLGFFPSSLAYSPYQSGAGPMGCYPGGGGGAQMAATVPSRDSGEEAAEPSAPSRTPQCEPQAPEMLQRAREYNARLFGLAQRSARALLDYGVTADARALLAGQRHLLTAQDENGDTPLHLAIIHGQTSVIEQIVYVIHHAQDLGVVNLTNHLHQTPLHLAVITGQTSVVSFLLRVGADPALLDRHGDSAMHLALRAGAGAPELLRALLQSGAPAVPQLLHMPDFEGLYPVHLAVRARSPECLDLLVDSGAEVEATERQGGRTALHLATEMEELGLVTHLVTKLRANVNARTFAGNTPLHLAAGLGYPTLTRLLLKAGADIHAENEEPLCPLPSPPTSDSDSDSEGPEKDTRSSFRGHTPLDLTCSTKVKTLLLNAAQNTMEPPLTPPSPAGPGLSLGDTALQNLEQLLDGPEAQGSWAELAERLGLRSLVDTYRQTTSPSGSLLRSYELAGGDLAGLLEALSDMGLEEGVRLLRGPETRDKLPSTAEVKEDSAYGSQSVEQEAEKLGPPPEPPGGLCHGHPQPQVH
T2 sequence (Q04206 whole entry, looked up): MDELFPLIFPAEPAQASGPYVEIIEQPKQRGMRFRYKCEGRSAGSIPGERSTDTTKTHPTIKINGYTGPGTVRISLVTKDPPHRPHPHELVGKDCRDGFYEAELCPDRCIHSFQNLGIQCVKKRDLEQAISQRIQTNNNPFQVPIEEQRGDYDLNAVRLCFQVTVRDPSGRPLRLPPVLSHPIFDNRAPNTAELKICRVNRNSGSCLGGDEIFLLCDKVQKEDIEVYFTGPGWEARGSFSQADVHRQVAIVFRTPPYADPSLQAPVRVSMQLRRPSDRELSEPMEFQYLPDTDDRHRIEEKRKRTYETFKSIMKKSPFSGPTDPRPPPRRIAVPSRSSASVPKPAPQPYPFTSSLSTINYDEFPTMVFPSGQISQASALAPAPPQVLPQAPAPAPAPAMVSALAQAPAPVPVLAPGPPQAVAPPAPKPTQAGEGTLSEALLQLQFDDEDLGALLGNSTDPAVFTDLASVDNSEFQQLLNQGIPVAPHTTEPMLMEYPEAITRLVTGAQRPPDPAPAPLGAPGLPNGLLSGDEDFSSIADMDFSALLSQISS

Turning to `CCCCCC(=O)O[C@@H]1C=C2COC(=O)[C@]2(O)[C@@]2(C)[C@H](O)CCC(C)(C)[C@H]12`, the IC50 in data set [1] was determined as 55 µM; in data set [3], 49 µM. Further, the inhibition entry (in the data set on DLD-1 [2]; in [4]) was “Dose-dependent effect” in each case. Besides, the inhibition result in the data set with DLD-1 [5], with DLD-1 [7], with DLD-1 [8], with DLD-1 [9], in the data set on DLD-1 [10] and in the data set with DLD-1 [11] was “Active” in each case. Besides, the inhibition entry (in the data set with DLD-1 [12]; in the data set on DLD-1 [13]; in [14]; in [15]; in data set [16]; in [17]) was “Active” each time. Moreover, the inhibition entry in [18] and in data set [19] was “Active” in each case. In addition, the Activity entry in data set [6] was “Non-toxic”.

As a reminder, the IC50 is the midpoint of a concentration-inhibition curve.
